Measurements published in PubChem BioAssay.
Results filed as inconclusive are left out.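 The calls were made as follows, unless noted: active = RAM network inhibition above 8.4% in each of two replicates, 3 SD over the compound average; inconclusive = above 8.4% inhibition in only one replicate; inactive = 8.4% inhibition or less in each replicate.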

Key:
[1] = S. cerevisiae growth inhibition in permissive medium (OD615), pilot counter-assay for S. cerevisiae lifespan shortening project, permissive growth control (AID 705;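 active = growth inhibition above 25% in both replicates, a cutoff set 3 SD above the mean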); details: OD615, 24 h, at 10 µM, hits give high values
In short: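 Material: engineered DeaD yeast; compound dosing: one dose 10 µM, DMSO 0.25% final; measure: yeast growth inhibition indicated by reduced 24 h OD615; detection: OD615 turbidity read; incubation: cells pre-grown 4 h, then 24 h compound exposure, 30 °C humidified; medium: permissive synthetic complete medium with raffinose and galactose carbon sources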

[2] = S. cerevisiae growth inhibition in restrictive medium, OD615, pilot screen, restrictive growth control, yeast lifespan reduction project (AID 706;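 active = growth inhibition above a set limit, 3 SD over mean compound inhibition, in both replicates, cut at about 43% in these data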;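 also: modified DeaD lifespan yeast strain shifted to restrictive glucose medium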); details: OD615, 48 h, at 10 µM, hits give high values
In short: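 material = engineered S. cerevisiae DeaD strain | medium = glucose-based CSMM-D restrictive medium | times = 4 h pre-incubation, 48 h exposure at 30 °C | technique = OD615 absorbance reading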

[3] = doxorubicin toxicity protection in MRP-1 cells – H69AR cells, CellTiter-Glo, duplicate, MRP-1 activator project, pilot screen (AID 807;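 active = viability increase at or above a cutoff of the median across tested compounds plus 3 SD, cut at about 8.5% in these data, passing the limit was not always enough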;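 also: compound pretreatment 18-22 h then 72 h combined with doxorubicin; 0% = doxorubicin alone and 100% = vehicle without doxorubicin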); details: H69AR viability with doxorubicin, CellTiter-Glo luminescence; at 10 µM; hits give high values
[4] = viability of HCT116 without oncogenic beta-catenin – human colon tumor cells, pilot screen (AID 823;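 active = cell viability at or below a set limit in both duplicate runs, the limit being the all-compound median minus 4 SD, cut at about 23% in these data, passing the limit was not always enough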;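 also: 0% = wells killed by 20 µM Hyamine and 100% = untreated DMSO cell wells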); details: HCT116 beta-catenin knockout viability, CellTiter-Glo, 60 h; at 10 µM; hits give low values
[5] = viability of PTEN-null HCT116 cells – cell-based, HCT116 clonal line, CellTiter-Glo, pilot screen (AID 824;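 active = viability at or below 27.92% in each of two runs, the all-compound median minus 4 SD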;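 also: 0% = 20 µM Hyamine control and 100% = vehicle cell control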); details: HCT116 PTEN-deleted viability, 60 h, at 10 µM, hits give low values
[6] = RAM pathway blockade in budding yeast – dse1pr::URA3 reporter, 5-FOA selection, pilot screen (AID 869;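 active = inhibition over a set limit, the all-compound mean plus 3 SD, in both replicate runs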;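 also: 0% = DMSO wells with no growth and 100% = 10 µM 1-NA-PP1 with full growth; RAM network block rescues cells from 5-FOA so hits raise OD615 growth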); details: S. cerevisiae dse1pr::URA3 5-FOA growth, OD615, 2 d; at 10 µM; hits give high values; strain carries analog-sensitive mutant Cbk1 kinase
[7] = RAM signaling pathway blockade in yeast – S. cerevisiae, Pdr1DBD-CYC8 efflux-inhibited sensitized strain, primary screen (AID 1298);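 also: 0% = DMSO untreated cells without growth and 100% = 10 µM 1-NA-PP1 full growth; higher means more yeast growth rescued from 5-FOA killing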; details: S. cerevisiae cbk1-as DSE1-URA3 strain, 5-FOA growth OD615, 2 d; at 50 µM; hits give high values

CCC1CCCCN1C(=O)CSc1nnc(-c2ccc(Cl)cc2)o1 (stereo not drawn)
inactive: growth inhibition [1] 0.365% | growth inhibition [2] -5.16% | viability increase [3] 0.28% | viability [4] 87% | viability [5] 90.9% | inhibition [6] 1.89% | RAM network inhibition [7] 5.69%

O=C(CSc1nnc2ccccn12)N1CCc2ccccc2C1
inactive: growth inhibition [1] -8.87% | growth inhibition [2] 0.78% | viability increase [3] -0.88% | viability [4] 99.7% | viability [5] 93.2% | inhibition [6] 1.54% | RAM network inhibition [7] 2.11%

Cc1ccc(NC(=O)C(C)N2CCOCC2)c(C(=O)c2ccccc2)c1 (stereo not drawn)
inactive: growth inhibition [1] -11.7% | growth inhibition [2] -12.7% | viability increase [3] -1.7% | viability [4] 100% | viability [5] 99.5% | inhibition [6] 1.09% | RAM network inhibition [7] 3.04%

CCN(c1cccc(C)c1)S(=O)(=O)c1cccc2nsnc12
inactive: growth inhibition [1] -12.6% | growth inhibition [2] -20.3% | viability increase [3] -3.59% | viability [4] 77.1% | viability [5] 88.8% | inhibition [6] 1.4% | RAM network inhibition [7] 4.75%

COCc1cc(C)nc(N2CCOCC2)c1C#N
inactive: growth inhibition [1] -14.3% | growth inhibition [2] 3.52% | viability increase [3] -0.86% | viability [4] 103% | viability [5] 101% | inhibition [6] 1.35% | RAM network inhibition [7] 5.54%

Cc1ccc(C2CC(c3cccc(C)c3)n3ncnc3N2)cc1 (stereo not drawn)
inactive: growth inhibition [1] 3.83% | growth inhibition [2] 15.5% | viability increase [3] -0.97% | viability [4] 85.7% | viability [5] 86.1% | inhibition [6] 0.45% | RAM network inhibition [7] 4.74%

Cc1noc(C)c1S(=O)(=O)N(CC(=O)N1CCCC1)c1ccc(C(C)C)cc1
inactive: growth inhibition [1] -1.45% | growth inhibition [2] -1.11% | viability increase [3] -5.13% | viability [4] 83.6% | viability [5] 83% | inhibition [6] 0.4% | RAM network inhibition [7] 4.43%

O=C(NCCSCc1ccco1)c1ccc(CN2CCOCC2)cc1
inactive: growth inhibition [1] -10.4% | growth inhibition [2] -27% | viability increase [3] -1.57% | viability [4] 101% | viability [5] 99.7% | inhibition [6] 1.59% | RAM network inhibition [7] 2.06%

CC(=O)C1C(c2ccc(Cl)cc2)NC(=O)NC1(O)C(F)(F)F (stereo not drawn)
inactive: growth inhibition [1] -9.25% | growth inhibition [2] -12% | viability increase [3] -0.16% | viability [4] 103% | viability [5] 101% | inhibition [6] 0.825% | RAM network inhibition [7] 3.45%

CC1CCN(C(=O)CSc2nnc(-c3ccco3)o2)CC1
inactive: growth inhibition [1] 0.09% | growth inhibition [2] 6.93% | viability increase [3] 0.32% | viability [4] 106% | viability [5] 102% | inhibition [6] 2.54% | RAM network inhibition [7] 1.64%

O=C(Nc1nnc(-c2ccccc2)s1)c1ccc(Cl)c(S(=O)(=O)N2CCOCC2)c1
inactive: growth inhibition [1] -16.8% | growth inhibition [2] -5.79% | viability increase [3] -1.65% | viability [4] 100% | viability [5] 96.2% | inhibition [6] 2.61% | RAM network inhibition [7] 1.72%

CCOC(=O)c1c(C)c(C(=O)O)n(C)c1C
inactive: growth inhibition [1] -12.4% | growth inhibition [2] -19.7% | viability increase [3] 0.64% | viability [4] 99.5% | viability [5] 94.6% | inhibition [6] 2.54% | RAM network inhibition [7] 2.91%

CC1(C)CC(=O)C2(CC3=C(CC(C)(C)CC3=O)O2)C(=O)C1
inactive: growth inhibition [1] -4.3% | growth inhibition [2] 0.72% | viability increase [3] 0.2% | viability [4] 94.7% | viability [5] 97.1% | inhibition [6] 1.96% | RAM network inhibition [7] 1.77%

CCCC(=O)N=c1sc2cccc(F)c2n1C
inactive: growth inhibition [1] -9.43% | growth inhibition [2] -11.1% | viability increase [3] -2.75% | viability [4] 99% | viability [5] 93.2% | inhibition [6] 0.795% | RAM network inhibition [7] 5.05%

COc1ccc(OC)c(NC(=O)Cn2cnc3c(cnn3-c3ccccc3)c2=O)c1
inactive: growth inhibition [1] 3.69% | growth inhibition [2] 7.43% | viability increase [3] -0.9% | viability [4] 98% | viability [5] 94.2% | inhibition [6] 1.27% | RAM network inhibition [7] 0.95%

COC(=O)NCc1ccc(Cl)c(Cl)c1
inactive: growth inhibition [1] 0.76% | growth inhibition [2] -7.57% | viability increase [3] -1.07% | viability [4] 85.4% | viability [5] 88.6% | inhibition [6] 0.09% | RAM network inhibition [7] 4.44%

CCOC(=O)c1sc2nc(NC(=O)c3cccs3)sc2c1C
inactive: growth inhibition [1] 5.51% | growth inhibition [2] -2.37% | viability increase [3] -1.92% | viability [4] 92.5% | viability [5] 87.4% | inhibition [6] -0.28% | RAM network inhibition [7] -0.16%

O=C(NCCc1csc(-c2ccccc2)n1)c1cccs1
inactive: growth inhibition [1] -8.41% | growth inhibition [2] 2.89% | viability increase [3] 2.21% | viability [4] 93.7% | viability [5] 94.5% | inhibition [6] 0.41% | RAM network inhibition [7] 3.89%

COc1cccc(NC(=O)Cn2cc3c(n2)CCCCC3)c1
inactive: growth inhibition [1] -10% | growth inhibition [2] -7.44% | viability increase [3] 0.07% | viability [4] 98.2% | viability [5] 92% | inhibition [6] 1.66% | RAM network inhibition [7] 6.31%

N=C1C(c2nc3ccccc3c(=O)[nH]2)=C(O)CN1CCc1ccccc1
inactive: growth inhibition [1] 2.17% | growth inhibition [2] -7.82% | viability increase [3] -3.19% | viability [4] 93.6% | viability [5] 87.2% | inhibition [6] 0.995% | RAM network inhibition [7] 3.92%

O=C(Oc1cccnc1)c1cccc(Cl)c1
inactive: growth inhibition [1] 6.51% | growth inhibition [2] 20.1% | viability increase [3] -0.55% | viability [4] 101% | viability [5] 97.5% | inhibition [6] 0.79% | RAM network inhibition [7] -2.15%

CCn1cc(C(=O)NCC2CCCO2)c2cc(OC)c(OC)cc2c1=O (stereo not drawn)
inactive: growth inhibition [1] -8.12% | growth inhibition [2] -20.1% | viability increase [3] -1.89% | viability [4] 95.4% | viability [5] 101% | inhibition [6] 0.955% | RAM network inhibition [7] 1.29%

O=C(O)c1ccc(NS(=O)(=O)c2cc(Cl)ccc2Cl)cc1
inactive: growth inhibition [1] -13.7% | growth inhibition [2] -25.1% | viability increase [3] -2.13% | viability [4] 97.8% | viability [5] 95.3% | inhibition [6] 1.72% | RAM network inhibition [7] 4.43%

Cn1c(C(=O)N2CCN(c3ccc(F)cc3)CC2)cc2c(=O)n(C)c3ccccc3c21
inactive: growth inhibition [1] -6.62% | growth inhibition [2] -10.8% | viability increase [3] -2.2% | viability [4] 95.1% | viability [5] 85% | inhibition [6] 1.64% | RAM network inhibition [7] 1.39%
